Here are results for 3 compounds from article PMC5299621 (The Journal of General Physiology, 2017).

The target of one experiment is hTRPM2 R1433Q mutant (Homo sapiens, UniProt O94759, R1433Q). Description: Whole-cell ADPR-induced currents, HEK293, R1433Q mutant. The format is cell-based. Particulars: R1433Q (Fig. 5 E). Summed up: (§1)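 HEK293 cells were cotransfected with 50 ng EGFP plus 1 µg WT or mutant hTRPM2 plasmid and recorded 24–36 h later, choosing cells of similar fluorescence and size. Recording was whole-cell at RT. […] Cells were held at 0 mV with a 500-ms ramp from −100 to 100 mV every 5 s. Currents were normalized to same-day mean maximal WT current. EC50 came from Hill fits. At least five cells per condition.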

Another experiment deals with hTRPM2 D1287A mutant (Homo sapiens, UniProt O94759, D1287A). Description: Whole-cell ADPR-induced currents, HEK293, D1287A mutant. In kind it is cell-based. Particulars: ADPR 100 µM (Fig. 8). In short, it runs like this: as §1
Another experiment addresses hTRPM2 H1346W mutant (Homo sapiens, UniProt O94759, H1346W). Description: Whole-cell ADPR-induced currents, HEK293, H1346W mutant. In kind it is cell-based.
The target in the next experiment is hTRPM2 E1409Q mutant (Homo sapiens, UniProt O94759, E1409Q). The experiment can be described thus: Whole-cell ADPR-induced currents, HEK293, E1409Q mutant. In kind it is cell-based.
Another experiment concerns the target hTRPM2 L1484A mutant (Homo sapiens, UniProt O94759, L1484A). Description: Whole-cell ADPR-induced currents, HEK293, L1484A mutant. In kind it is cell-based. The settings on record: 3 µM and 100 µM ADPR (Fig. 3 C). In short, it runs like this: as §1
Another experiment has as its target hTRPM2 Y1349F mutant (Homo sapiens, UniProt O94759, Y1349F). The experiment can be described thus: Whole-cell ADPR-induced currents, HEK293, Y1349F mutant. In kind it is cell-based. Particulars: Y1349F (Fig. 6 B). Summed up:
as §1

In a further experiment the target is hTRPM2 S1340A mutant (Homo sapiens, UniProt O94759, S1340A). Description: Whole-cell ADPR-induced currents, HEK293, S1340A mutant. Particulars: ADPR 100 µM (Fig. 8). In kind it is cell-based. Summed up:
as §1

A further experiment addresses hTRPM2 R1433L mutant (Homo sapiens, UniProt O94759, R1433L). Description: Whole-cell ADPR-induced currents, HEK293, R1433L mutant. The format is cell-based. The settings on record: R1433L (Fig. 5 E). Summed up:
as §1

Another experiment addresses hTRPM2 T1347F mutant (Homo sapiens, UniProt O94759, T1347F). Description: Whole-cell ADPR-induced currents, HEK293, T1347F mutant. In kind it is cell-based.
Another experiment deals with hTRPM2 E1409A mutant (Homo sapiens, UniProt O94759, E1409A). The experiment can be described thus: Whole-cell ADPR-induced currents, HEK293, E1409A mutant. In kind it is cell-based.
The next experiment relates to TRPM2 E1409K mutation. Particulars: ref Perraud et al., 2005, Tóth et al., 2014; cited from earlier work.
The target in a further experiment is hTRPM2 T1347Y mutant (Homo sapiens, UniProt O94759, T1347Y). The experiment can be described thus: Whole-cell ADPR-induced currents, HEK293, T1347Y mutant. In kind it is cell-based.
A further experiment has as its target hTRPM2 L1379S mutant (Homo sapiens, UniProt O94759, L1379S). Description: Whole-cell ADPR-induced currents, HEK293, L1379S mutant. In kind it is cell-based.
For a further experiment, the target named is hTRPM2 Y1349S mutant (Homo sapiens, UniProt O94759, Y1349S). Description: Whole-cell ADPR-induced currents, HEK293, Y1349S mutant. Particulars: Y1349S (Fig. 6 B). The format is cell-based. In short, it runs like this: as §1
Experiment [1] addresses T1, hTRPM2 G1389A mutant (Homo sapiens, UniProt O94759, G1389A). The experiment can be described thus: Whole-cell ADPR-induced currents, HEK293, G1389A mutant. The format is cell-based. Particulars: 3 µM and 100 µM ADPR (Fig. 3 C). Summed up: as §1
The next experiment concerns the target hTRPM2 WT channel (Homo sapiens, UniProt O94759). The experiment can be described thus: Whole-cell recording of ADPR-induced currents, HEK293 cells expressing WT hTRPM2. The format is cell-based.
The target of a further experiment is hTRPM2 S1391A mutant (Homo sapiens, UniProt O94759, S1391A). Description: Whole-cell ADPR-induced currents, HEK293, S1391A mutant. The format is cell-based.
The target of the next experiment is hTRPM2 T1347I mutant (Homo sapiens, UniProt O94759, T1347I). The experiment can be described thus: Whole-cell ADPR-induced currents, HEK293, T1347I mutant. In kind it is cell-based. The settings on record: T1347I (Fig. 5 C). Summed up:
as §1

For a further experiment, the target named is hTRPM2 H1346F mutant (Homo sapiens, UniProt O94759, H1346F). Description: Whole-cell ADPR-induced currents, HEK293, H1346F mutant. In kind it is cell-based. Particulars: H1346F (Fig. 5 B). In short, it runs like this: as §1
Experiment [2] has as its target T1, hTRPM2 G1389A mutant. Description: Whole-cell recording of calcium-induced TRPM2 currents, G1389A mutant. The format is cell-based. Particulars: 50 mM calcium, intracellular solution. Summed up: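 Transiently transfected HEK293 cells were compared with untransfected and WT-expressing cells by whole-cell recording at RT. Cells were held at 0 mV with a 500-ms ramp from −100 to 100 mV every 5 s. At least six cells per condition.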

For experiment [3], the target named is T1, hTRPM2 G1389A mutant. The experiment can be described thus: Whole-cell recording of H2O2-induced TRPM2 currents, G1389A mutant. The format is cell-based. Particulars: extracellular H2O2, 10 mM / 30 mM. Summed up: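 Whole-cell recording at RT was done on transiently transfected HEK293 cells, alongside untransfected and WT-expressing cells. Pipette: 147 mM NaCl, 0.05 mM EGTA, 1 mM MgCl2, 10 mM HEPES, pH 7.3. Cells were held at 0 mV with a 500-ms ramp from −100 to 100 mV every 5 s. At least six cells per condition.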

T1 sequence (O94759 whole entry G1389A): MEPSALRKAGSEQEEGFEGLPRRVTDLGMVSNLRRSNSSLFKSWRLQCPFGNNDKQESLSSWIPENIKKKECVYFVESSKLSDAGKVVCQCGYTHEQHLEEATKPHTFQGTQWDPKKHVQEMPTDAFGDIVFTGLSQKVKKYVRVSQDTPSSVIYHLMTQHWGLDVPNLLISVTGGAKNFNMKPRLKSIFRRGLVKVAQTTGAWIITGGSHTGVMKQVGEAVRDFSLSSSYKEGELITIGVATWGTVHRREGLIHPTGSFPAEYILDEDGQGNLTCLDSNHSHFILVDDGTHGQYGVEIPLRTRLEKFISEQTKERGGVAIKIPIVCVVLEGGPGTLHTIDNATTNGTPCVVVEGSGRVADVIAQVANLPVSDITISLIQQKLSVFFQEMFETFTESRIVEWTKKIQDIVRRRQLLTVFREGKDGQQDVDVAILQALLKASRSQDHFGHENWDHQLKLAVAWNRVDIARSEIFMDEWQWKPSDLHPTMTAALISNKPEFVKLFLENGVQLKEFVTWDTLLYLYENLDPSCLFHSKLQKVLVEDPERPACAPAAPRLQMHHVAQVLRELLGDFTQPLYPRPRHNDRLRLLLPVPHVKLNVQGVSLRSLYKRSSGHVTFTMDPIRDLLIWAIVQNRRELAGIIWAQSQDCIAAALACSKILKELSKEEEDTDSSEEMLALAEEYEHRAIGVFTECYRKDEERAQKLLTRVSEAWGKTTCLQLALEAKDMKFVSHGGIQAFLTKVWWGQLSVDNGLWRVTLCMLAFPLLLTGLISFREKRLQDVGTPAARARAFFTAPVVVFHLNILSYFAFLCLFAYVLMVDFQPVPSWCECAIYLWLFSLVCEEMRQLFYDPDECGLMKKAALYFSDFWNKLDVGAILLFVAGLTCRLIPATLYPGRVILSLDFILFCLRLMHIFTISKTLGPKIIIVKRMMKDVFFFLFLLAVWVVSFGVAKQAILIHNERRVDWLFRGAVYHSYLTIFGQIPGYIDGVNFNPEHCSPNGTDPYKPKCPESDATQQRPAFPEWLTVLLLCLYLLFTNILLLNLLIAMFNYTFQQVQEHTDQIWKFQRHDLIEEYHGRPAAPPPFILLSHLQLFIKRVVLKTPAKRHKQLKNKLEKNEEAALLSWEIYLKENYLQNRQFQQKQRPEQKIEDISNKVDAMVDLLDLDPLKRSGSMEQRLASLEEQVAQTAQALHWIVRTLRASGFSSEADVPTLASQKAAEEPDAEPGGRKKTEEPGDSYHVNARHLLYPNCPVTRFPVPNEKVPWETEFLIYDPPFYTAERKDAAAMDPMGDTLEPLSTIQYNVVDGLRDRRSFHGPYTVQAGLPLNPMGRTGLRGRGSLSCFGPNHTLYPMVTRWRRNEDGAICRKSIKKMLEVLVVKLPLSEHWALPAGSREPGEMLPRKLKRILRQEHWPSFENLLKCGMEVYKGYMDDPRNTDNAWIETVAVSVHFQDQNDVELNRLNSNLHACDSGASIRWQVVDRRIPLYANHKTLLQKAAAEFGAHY
hTRPM2 S1340A mutant, sequence (O94759 whole entry S1340A): as the sequence (O94759 whole entry G1389A) above, with S1340A, A1389G counted along it
hTRPM2 R1433Q mutant, sequence (O94759 whole entry R1433Q): as the sequence (O94759 whole entry G1389A) above, with A1389G, R1433Q counted along it
hTRPM2 R1433L mutant, sequence (O94759 whole entry R1433L): as the sequence (O94759 whole entry G1389A) above, with A1389G, R1433L counted along it
hTRPM2 E1409A mutant, sequence (O94759 whole entry E1409A): as the sequence (O94759 whole entry G1389A) above, with A1389G, E1409A counted along it
hTRPM2 WT channel, sequence (O94759 whole entry): as the sequence (O94759 whole entry G1389A) above, with A1389G counted along it
hTRPM2 L1484A mutant, sequence (O94759 whole entry L1484A): as the sequence (O94759 whole entry G1389A) above, with A1389G, L1484A counted along it
hTRPM2 Y1349S mutant, sequence (O94759 whole entry Y1349S): as the sequence (O94759 whole entry G1389A) above, with Y1349S, A1389G counted along it
hTRPM2 H1346W mutant, sequence (O94759 whole entry H1346W): as the sequence (O94759 whole entry G1389A) above, with H1346W, A1389G counted along it
hTRPM2 T1347I mutant, sequence (O94759 whole entry T1347I): as the sequence (O94759 whole entry G1389A) above, with T1347I, A1389G counted along it
hTRPM2 T1347F mutant, sequence (O94759 whole entry T1347F): as the sequence (O94759 whole entry G1389A) above, with T1347F, A1389G counted along it
hTRPM2 L1379S mutant, sequence (O94759 whole entry L1379S): as the sequence (O94759 whole entry G1389A) above, with L1379S, A1389G counted along it
hTRPM2 D1287A mutant, sequence (O94759 whole entry D1287A): as the sequence (O94759 whole entry G1389A) above, with D1287A, A1389G counted along it
hTRPM2 H1346F mutant, sequence (O94759 whole entry H1346F): as the sequence (O94759 whole entry G1389A) above, with H1346F, A1389G counted along it
hTRPM2 T1347Y mutant, sequence (O94759 whole entry T1347Y): as the sequence (O94759 whole entry G1389A) above, with T1347Y, A1389G counted along it
hTRPM2 Y1349F mutant, sequence (O94759 whole entry Y1349F): as the sequence (O94759 whole entry G1389A) above, with Y1349F, A1389G counted along it
hTRPM2 E1409Q mutant, sequence (O94759 whole entry E1409Q): as the sequence (O94759 whole entry G1389A) above, with A1389G, E1409Q counted along it
hTRPM2 S1391A mutant, sequence (O94759 whole entry S1391A): as the sequence (O94759 whole entry G1389A) above, with A1389G, S1391A counted along it

As for adenosine diphosphate ribose [ADPR], the “Response to ADPR” value at hTRPM2 R1433Q mutant and at hTRPM2 R1433L mutant was “no response” each time. The “Activity induced by ADPR” value at hTRPM2 D1287A mutant and on hTRPM2 S1340A mutant was “normal activity” throughout. Moreover, the Hill slope at hTRPM2 H1346W mutant worked out at 2.0; at hTRPM2 E1409Q mutant, 1.6; on hTRPM2 T1347F mutant, 1.2; on hTRPM2 E1409A mutant it was 1.5; at hTRPM2 T1347Y mutant, 1.3; at hTRPM2 L1379S mutant it was 1.0. Further, the Hill slope on hTRPM2 WT channel is listed as 2.6; at hTRPM2 S1391A mutant, 2.7. For the same compound, the “Channel function with ADPR” value at hTRPM2 L1484A mutant was “lack of channel function”. Besides, the “Channel activation by ADPR” value is recorded as “did not significantly alter channel activation” on hTRPM2 Y1349F mutant, “neither Y1349A nor Y1349S mutant could be activated” at hTRPM2 Y1349S mutant and “failed to be activated” on hTRPM2 G1389A mutant [1]. The “Impact of mutation on ADPR binding to the NUDT9-H domain” value in the experiment on TRPM2 E1409K mutation is recorded as “little impact”. Moreover, the “Channel sensitivity to ADPR” value on hTRPM2 T1347I mutant is “completely lost sensitivity”; on hTRPM2 H1346F mutant, “completely insensitive”.

For `[Ca+2]` [calcium], the “Channel activation by calcium” value on hTRPM2 G1389A mutant [2] is “readily activated”.

For `OO` [H2O2], the H2O2-induced current result at hTRPM2 G1389A mutant [3] is “failed to induce a current”.

A word on the Hill slope: it is a measure of the steepness of the concentration-response curve.
